Key:
[1] = test system: PC-3; assay: Tested in vitro for anticancer activity against PC-3 cells; format: functional, cell-based; settings: Homo sapiens
[2] = test system: LNCaP; assay: Tested in vitro for anticancer activity against LNCaP cells; format: functional, cell-based; settings: Homo sapiens
[3] = Tested in vitro for cytotoxicity against PBM cells; format: functional, cell-based; settings: Homo sapiens, PBMC
[4] = test system: CCRF-CEM; assay: Tested in vitro for anticancer activity against CEM cells; format: functional, cell-based; settings: Homo sapiens
[5] = test system: MCF7; assay: Tested in vitro for anticancer activity against MCF-7 cells; format: functional, cell-based; settings: Homo sapiens
[6] = test system: SK-MES-1; assay: Tested in vitro for anticancer activity against SK-MES-1 cells; format: functional, cell-based; settings: Homo sapiens
[7] = test system: HepG2; assay: Tested in vitro for anticancer activity against HepG2 cells; format: functional, cell-based; settings: Homo sapiens
[8] = test system: Human immunodeficiency virus 1; assay: (§1) Tested in vitro for anti HIV-1 activity against PBM cells; format: functional; settings: Human immunodeficiency virus 1, PBMC
[9] = test system: Vero; assay: Tested in vitro for cytotoxicity against Vero cells; format: functional, cell-based; settings: Chlorocebus sabaeus
[10] = test system: Human immunodeficiency virus 1; assay: as §1; format: functional, organism-based; settings: Human immunodeficiency virus 1, PBMC
[11] = test system: SK-MEL-28; assay: Tested in vitro for anticancer activity against SK-MEL-28 cells; format: functional, cell-based; settings: Homo sapiens
[12] = test system: 9L; assay: Tested in vitro for anticancer activity against 9L cells; format: functional, cell-based; settings: Rattus norvegicus
Summary of the method: (§2)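 Growth inhibition in human or rat tumour cell lines. Cells cultured with drug in 96-well plates for 5 days (LNCaP, SK-MES-1), 4 days (CEM, MCF-7, SK-MEL-28, HepG2, 9L) or 3 days (PC-3). Solvent-exposed untreated cells served as negative control. Viable, actively metabolizing cells were read by MTT assay. DMSO stocks (40 mM) were diluted in growth medium. IC50 in μM.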

[13] = biological target: Human immunodeficiency virus type 1 reverse transcriptase (Human immunodeficiency virus 1, UniProt Q72547); assay: (§3) The compound was tested for inhibitory activity against Recombinant HIV-1 reverse transcriptase
Summary of the method: (§4)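 Extension assay with HIV-1 p66/51 heterodimer RT (1 unit) and r(I)n·(dC)12-18 template-primer (0.05 units/mL). Buffer: Tris-HCl pH 8.0, KCl, MgCl2, DTT, 100 μg/mL BSA, 1 μM [3H]dCTP. Incubated 1 h at 37 °C, stopped with cold 10% TCA/0.05% sodium pyrophosphate for 30 min at 4 °C. Precipitate filter-harvested and counted by beta counting. 3TC-TP served as positive control.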

[14] = biological target: Human immunodeficiency virus type 1 reverse transcriptase (Human immunodeficiency virus 1) (UniProt Q72547); assay: as §3; summary of the method: as §4
[15] = test system: SK-MEL-28; assay: The compound was tested in vitro for anticancer activity against SK-MEL-28 cells; format: functional, cell-based; settings: Homo sapiens; summary of the method: as §2
[16] = test system: 9L; assay: The compound was tested in vitro for anticancer activity against 9L cells; format: functional, cell-based; settings: Rattus norvegicus; summary of the method: as §2

CC(=O)Nc1nc(=O)n([C@H]2C=C[C@@H](CO)O2)cc1F
IC50 [1]: > 100 µM | IC50 [2]: > 100 µM | IC50 [3]: > 100 µM | IC50 [4]: 14.7 µM | IC50 [5]: 62.9 µM | IC50 [6]: 84.6 µM | IC50 [7]: > 100 µM | EC90 [8]: 6 µM | IC50 [9]: 103 µM | EC50 [10]: 1 µM | IC50 [11]: 108 µM

O=C1NC(O)C(F)=CN1[C@H]1C=C[C@@H](CO)O1 (stereo not given in full)
IC50 [1]: 63 µM | IC50 [2]: 67.8 µM | IC50 [3]: 32.2 µM | IC50 [4]: 9.1 µM | IC50 [12]: 1.2 µM | IC50 [5]: 54.1 µM | IC50 [6]: 4.2 µM | IC50 [7]: 59.3 µM | EC90 [8]: 23 µM | IC50 [9]: 7.9 µM | EC50 [10]: 7.9 µM | IC50 [11]: 21.7 µM

Nc1nc(=O)n([C@H]2C=C[C@@H](CO)O2)cc1Br
IC50 [1]: > 100 µM | IC50 [2]: > 100 µM | IC50 [3]: 91.6 µM | IC50 [4]: 42.5 µM | IC50 [5]: > 100 µM | IC50 [6]: > 100 µM | IC50 [7]: > 100 µM | EC90 [8]: > 10 µM | IC50 [9]: > 100 µM | EC50 [10]: > 10 µM | IC50 [11]: > 100 µM

C[C@@H]1C[C@@H]([C@H](O)CC2CC(=O)NC(=O)C2)C(=O)[C@@H](C)C1 [CYCLOHEXIMIDE]
IC50 [1]: 3.5 µM | IC50 [2]: 1.2 µM | IC50 [3]: 2.1 µM | IC50 [4]: 0.12 µM | IC50 [12]: 0.2 µM | IC50 [5]: 1.5 µM | IC50 [6]: 2.7 µM | IC50 [7]: 2.5 µM | IC50 [9]: 1.2 µM | IC50 [11]: 1 µM

Nc1nc(=O)n([C@H]2C=C[C@@H](COP(=O)(O)OP(=O)(O)OP(=O)(O)O)C2)cc1F (racemic)
IC50 [13]: 0.27 µM | IC90 [14]: 2.2 µM

CC(=O)OC[C@@H]1C=C[C@H](n2cc(F)c(N)nc2=O)O1
IC50 [1]: > 100 µM | IC50 [3]: > 100 µM | IC50 [4]: > 100 µM | IC50 [6]: > 100 µM | IC50 [7]: > 100 µM | EC90 [8]: 0.4 µM | IC50 [9]: > 100 µM | EC50 [10]: 0.13 µM | IC50 [11]: > 100 µM

Nc1nc(=O)n([C@@H]2C=C[C@@H](CO)O2)cc1F
IC50 [1]: > 100 µM | IC50 [2]: > 100 µM | IC50 [3]: > 100 µM | IC50 [4]: > 100 µM | IC50 [12]: > 100 µM | IC50 [5]: > 100 µM | IC50 [6]: > 100 µM | IC50 [7]: > 100 µM | EC90 [8]: 70 µM | IC50 [9]: > 100 µM | EC50 [10]: 20 µM | IC50 [11]: > 100 µM

Nc1nc(=O)n([C@H]2C=C[C@@H](CO)O2)cc1F [DEXELVUCITABINE]
IC50 [1]: > 10 µM | IC50 [2]: > 100 µM | IC50 [3]: > 100 µM | IC50 [4]: > 100 µM | IC50 [5]: > 100 µM | IC50 [6]: > 100 µM | IC50 [7]: > 100 µM | EC90 [8]: 0.77 µM | IC50 [9]: > 100 µM | EC50 [10]: 0.046 µM | IC50 [11]: > 100 µM

Nc1ccn(C2C=CC(COP(=O)(O)OP(=O)(O)OP(=O)(O)O)C2)c(=O)n1 (racemic)
IC50 [13]: 0.38 µM | IC90 [14]: 3.4 µM

Nc1nc(=O)n(C2C=CC(CO)C2)cc1F (stereo not given)
IC50 [3]: > 100 µM | IC50 [4]: > 100 µM | EC90 [8]: 71 µM | IC50 [9]: > 100 µM | EC50 [10]: 8.2 µM

CCCC(=O)OC[C@@H]1C=C[C@H](n2cc(F)c(N)nc2=O)O1
IC50 [1]: > 100 µM | IC50 [2]: > 100 µM | IC50 [3]: > 100 µM | IC50 [4]: > 100 µM | IC50 [12]: > 100 µM | IC50 [5]: > 100 µM | IC50 [6]: > 100 µM | IC50 [7]: > 100 µM | EC90 [8]: 0.61 µM | IC50 [9]: > 100 µM | EC50 [10]: 0.15 µM | IC50 [11]: > 100 µM

O=c1[nH]cc(F)c(=O)[nH]1 [FLUOROURACIL]
IC50 [1]: > 100 µM | IC50 [2]: > 100 µM | IC50 [3]: 5 µM | IC50 [4]: 90.5 µM | IC50 [12]: 1 µM | IC50 [5]: 41 µM | IC50 [6]: 13.1 µM | IC50 [7]: 37.9 µM | IC50 [9]: 6.81 µM | IC50 [11]: 4.5 µM

CCCNc1nc(=O)n([C@H]2C=C[C@@H](CO)O2)cc1F
IC50 [1]: > 100 µM | IC50 [2]: > 100 µM | IC50 [3]: 34.7 µM | IC50 [4]: > 100 µM | IC50 [5]: > 100 µM | IC50 [6]: > 100 µM | IC50 [7]: > 100 µM | EC90 [8]: > 100 µM | IC50 [9]: > 100 µM | EC50 [10]: > 100 µM | IC50 [11]: > 100 µM

O=c1[nH]c(=O)n([C@@H]2C=C[C@H](CO)O2)cc1F
IC50 [1]: 83.4 µM | IC50 [2]: 57.2 µM | IC50 [3]: 2.3 µM | IC50 [4]: 12.9 µM | IC50 [12]: 1.9 µM | IC50 [5]: 15.8 µM | IC50 [6]: 4.6 µM | IC50 [7]: 35.4 µM | EC90 [8]: 3 µM | IC50 [9]: 32 µM | EC50 [10]: 0.26 µM | IC50 [11]: 7.45 µM

Nc1ccn(C2C=CC(CO)C2)c(=O)n1 (stereo not given)
IC50 [3]: > 100 µM | IC50 [4]: > 100 µM | EC90 [8]: 59.9 µM | IC50 [9]: > 100 µM | EC50 [10]: 9 µM

Cc1cn([C@H]2C[C@H](N=[N+]=[N-])[C@@H](CO)O2)c(=O)[nH]c1=O [ZIDOVUDINE]
IC50 [15]: > 10 µM | IC50 [3]: > 100 µM | IC50 [5]: > 10 µM | IC50 [6]: > 100 µM | EC90 [8]: 0.02 µM | EC50 [10]: 0.002 µM

Nc1ccc([C@@H]2CS[C@H](OP(=O)(O)OP(=O)(O)OP(=O)(O)O)O2)c(O)n1
IC90 [14]: 29.8 µM

O=c1[nH]c(=O)n([C@@H]2C=C[C@@H](CO)O2)cc1F
IC50 [1]: > 100 µM | IC50 [2]: 85.8 µM | IC50 [3]: 47.4 µM | IC50 [4]: 11.4 µM | IC50 [16]: 2.4 µM | IC50 [5]: 67.3 µM | IC50 [6]: 10 µM | IC50 [7]: 37.1 µM | EC90 [8]: 23 µM | IC50 [9]: 3 µM | EC50 [10]: 7.5 µM | IC50 [11]: 9.8 µM

Nc1nc(=O)n([C@@H]2C=C[C@H](CO)O2)cc1F [ELVUCITABINE]
IC50 [1]: > 100 µM | IC50 [2]: 55.2 µM | IC50 [3]: 12.9 µM | IC50 [4]: 0.46 µM | IC50 [5]: 82.8 µM | IC50 [6]: 99.1 µM | IC50 [7]: 118 µM | EC90 [8]: 0.16 µM | IC50 [9]: 9.4 µM | EC50 [10]: 0.034 µM | IC50 [11]: > 100 µM

Nc1nc(=O)n(C2C=CC(COP(=O)(O)OP(=O)(O)OP(=O)(O)O)C2)cc1F (racemic)
IC50 [13]: 0.4 µM | IC90 [14]: 4 µM

Nc1nc(=O)n([C@H]2C=C[C@@H](CO)O2)cc1I
IC50 [1]: > 100 µM | IC50 [2]: > 100 µM | IC50 [3]: 98.3 µM | IC50 [4]: 107 µM | IC50 [5]: > 100 µM | IC50 [6]: > 100 µM | IC50 [7]: > 100 µM | EC90 [8]: > 10 µM | IC50 [9]: > 100 µM | EC50 [10]: > 10 µM | IC50 [11]: > 100 µM

Nc1ccc([C@@H]2CS[C@H](OP(=O)(O)OP(=O)(O)OP(=O)(O)O)O2)c(=O)[nH]1
IC50 [13]: 3.6 µM

CCCCC(=O)OC[C@@H]1C=C[C@H](n2cc(F)c(N)nc2=O)O1
IC50 [1]: > 100 µM | IC50 [2]: > 100 µM | IC50 [3]: > 100 µM | IC50 [4]: 124 µM | IC50 [5]: > 100 µM | IC50 [6]: > 100 µM | IC50 [7]: > 100 µM | EC90 [8]: 0.34 µM | IC50 [9]: > 100 µM | EC50 [10]: 0.056 µM | IC50 [11]: > 100 µM

From ChEMBL document CHEMBL1132699, “Synthesis and biological evaluation of 2',3'-didehydro-2',3'- dideoxy-5-fluorocytidine (D4FC) analogues: discovery of carbocyclic nucleoside triphosphates with potent inhibitory activity against HIV-1 reverse transcriptase” (J Med Chem, 1999)
